Key:
[1] = biological target: T1, Serine/threonine-protein kinase TAO2 (Homo sapiens) (UniProt Q9UL54); assay: Inhibition of TAOK2 (unknown origin) assessed as residual activity at 1 uM relative to control
T1 sequence (whole entry): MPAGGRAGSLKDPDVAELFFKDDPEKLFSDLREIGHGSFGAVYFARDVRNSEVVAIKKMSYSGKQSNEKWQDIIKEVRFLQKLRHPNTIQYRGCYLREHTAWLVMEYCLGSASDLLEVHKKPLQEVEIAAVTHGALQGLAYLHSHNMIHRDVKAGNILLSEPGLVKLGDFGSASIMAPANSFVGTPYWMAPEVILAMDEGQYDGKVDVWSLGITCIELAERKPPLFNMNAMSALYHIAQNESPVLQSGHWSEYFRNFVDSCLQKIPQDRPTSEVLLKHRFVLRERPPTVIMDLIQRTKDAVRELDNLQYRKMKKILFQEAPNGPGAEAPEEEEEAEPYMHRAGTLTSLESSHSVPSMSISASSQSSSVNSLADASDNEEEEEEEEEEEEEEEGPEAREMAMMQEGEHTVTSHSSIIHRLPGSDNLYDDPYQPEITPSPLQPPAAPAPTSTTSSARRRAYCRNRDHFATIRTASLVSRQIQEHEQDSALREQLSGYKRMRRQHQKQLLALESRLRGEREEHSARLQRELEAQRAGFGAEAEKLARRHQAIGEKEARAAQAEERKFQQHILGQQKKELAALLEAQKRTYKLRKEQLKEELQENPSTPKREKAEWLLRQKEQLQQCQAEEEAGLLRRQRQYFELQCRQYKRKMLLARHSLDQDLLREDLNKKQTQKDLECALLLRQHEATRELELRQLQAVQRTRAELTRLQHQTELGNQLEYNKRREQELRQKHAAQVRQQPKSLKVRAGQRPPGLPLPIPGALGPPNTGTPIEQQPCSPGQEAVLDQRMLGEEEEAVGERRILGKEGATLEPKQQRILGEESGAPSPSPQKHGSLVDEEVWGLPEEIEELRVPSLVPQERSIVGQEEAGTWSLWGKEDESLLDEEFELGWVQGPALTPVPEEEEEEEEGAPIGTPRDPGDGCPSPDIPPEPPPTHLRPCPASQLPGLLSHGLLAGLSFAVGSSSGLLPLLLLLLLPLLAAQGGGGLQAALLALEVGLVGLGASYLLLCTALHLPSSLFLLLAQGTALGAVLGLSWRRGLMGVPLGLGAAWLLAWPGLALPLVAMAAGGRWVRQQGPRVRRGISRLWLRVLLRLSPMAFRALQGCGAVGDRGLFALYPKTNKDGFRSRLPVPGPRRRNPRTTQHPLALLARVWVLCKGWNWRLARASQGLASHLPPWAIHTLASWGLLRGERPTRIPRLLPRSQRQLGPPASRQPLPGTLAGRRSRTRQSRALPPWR
Summary of the method: (§1)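 Each inhibitor is tested at a single concentration, 1 µM or 0.5 µM depending on the compound. Results are reported as residual kinase activity.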

[2] = biological target: T2, Serine/threonine-protein kinase Sgk1 (Homo sapiens) (UniProt O00141); assay: Inhibition of full length human GST-tagged SGK1 expressed in Sf9 cells assessed as residual activity at 1 uM relative to control; summary of the method: as §1
T2 sequence (whole entry): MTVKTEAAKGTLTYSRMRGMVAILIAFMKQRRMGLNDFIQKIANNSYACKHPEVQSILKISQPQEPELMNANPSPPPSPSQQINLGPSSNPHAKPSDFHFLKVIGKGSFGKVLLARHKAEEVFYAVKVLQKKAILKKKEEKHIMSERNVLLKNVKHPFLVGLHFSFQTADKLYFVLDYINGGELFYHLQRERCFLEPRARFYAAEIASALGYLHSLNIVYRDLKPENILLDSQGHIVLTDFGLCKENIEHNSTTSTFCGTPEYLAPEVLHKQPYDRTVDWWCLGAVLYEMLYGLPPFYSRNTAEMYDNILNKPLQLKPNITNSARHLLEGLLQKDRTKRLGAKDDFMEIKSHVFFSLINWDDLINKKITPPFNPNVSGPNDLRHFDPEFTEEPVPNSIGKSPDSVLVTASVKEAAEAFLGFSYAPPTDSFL

[3] = biological target: Mitogen-activated protein kinase 10 (Homo sapiens, UniProt P53779); assay: Inhibition of recombinant 6x-His-tagged JNK3 (39 to 402 residues) (unknown origin) expressed in Escherichia coli BL21(DE3) assessed as reduction in ATF2 phosphorylation measured after 50 mins by ELISA
Chain of Mitogen-activated protein kinase 10 (P53779 whole entry, the tested form may be a part): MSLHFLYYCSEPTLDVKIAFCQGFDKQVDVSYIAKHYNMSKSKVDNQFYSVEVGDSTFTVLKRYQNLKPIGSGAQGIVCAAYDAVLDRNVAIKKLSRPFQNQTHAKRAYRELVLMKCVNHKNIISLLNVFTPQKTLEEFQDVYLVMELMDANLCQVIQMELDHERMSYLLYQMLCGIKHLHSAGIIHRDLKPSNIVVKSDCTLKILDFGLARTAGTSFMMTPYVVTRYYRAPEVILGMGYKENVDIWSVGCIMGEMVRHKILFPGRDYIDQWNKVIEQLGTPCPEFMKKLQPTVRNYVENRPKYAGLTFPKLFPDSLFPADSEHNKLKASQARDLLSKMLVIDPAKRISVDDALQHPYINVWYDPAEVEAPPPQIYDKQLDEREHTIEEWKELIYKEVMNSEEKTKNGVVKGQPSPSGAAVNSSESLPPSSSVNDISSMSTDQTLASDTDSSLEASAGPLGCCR

Activity [1]: 10 to 29% | Activity [2]: 10 to 29% | IC50 [3]: 2 nM
Compound: C=CC(=O)Nc1cccc(C(=O)Nc2ccc(Nc3cc(-c4[nH]c(SC)nc4C)ccn3)cc2)c1

Source: ChEMBL document CHEMBL4002589, “Tri- and Tetrasubstituted Pyridinylimidazoles as Covalent Inhibitors of c-Jun N-Terminal Kinase 3” (J Med Chem, 2017)
